“Also recorded” adds a separate entry of the source. Each block holds one compound with its values, some of them ahead of it.
Legend:
Hsp90β [1] = target: T1, Hsp90β (Homo sapiens, UniProt P08238); test: Competitive displacement of FITC-GA; type: binding; conditions: competitor 3 nM to 3 μM; 60 nM Hsp90β, 5 nM FITC-GA
Hsp70 = Hsp70 (Homo sapiens, UniProt P0DMV8); test: Transcreener ADP Hsp70 ATPase assay; type: biochemical; conditions: 0.5 μM Hsp70; up to 200 μM
Procedure, shortened: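 Stopped with EDTA stop-and-detect buffer containing ADP² antibody-IRDye QC-1 and 8 nM ADP Alexa594 tracer, 1 h at RT. Endpoint fluorescence intensity read. Three experiments, four-parameter logistic fit.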

His6-Hsp90β CTD = His6-Hsp90β CTD (Homo sapiens, UniProt P08238); test: BS3 crosslinking dimerization/oligomerization assay, His6-Hsp90β CTD; type: biochemical; conditions: for oligomerization state of His6-Hsp90β CTD (crosslinking): 2 μM protein, BS3 crosslinker
Hsp90β [2] = target: T1, Hsp90β; test: Transcreener ADP Hsp90 ATPase assay; type: biochemical
GST-Hsp90α CTD [3] = target: T2, GST-Hsp90α CTD (Homo sapiens, UniProt P07900); test: ADH aggregation; type: biochemical; conditions: for inhibition of Hsp90 CTD chaperone (anti-aggregation) activity, ADH aggregation assay: 40 μM compound, 500 nM Hsp90 CTD, 55 °C, end point 90 min
Procedure, shortened: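 Reaction: 6.2 μM equine ADH, with or without 500 nM GST-Hsp90α CTD and compound. Aggregation induced at 55 °C, read as absorbance at 360 nm every minute for 90 min. The 90-min endpoint was used, with the mean of ADH alone set to 100%. Three independent experiments.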

full-length Hsp90α = full-length Hsp90α (Homo sapiens, UniProt P07900); test: BS3 crosslinking assay, full length Hsp90α; type: biochemical; conditions: 2 μM protein; BS3 crosslinker
Procedure, shortened: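 Full-length Hsp90α used at 2 μM in 50 mM NaPO₄ and 150 mM NaCl, preincubated with compound for 1 h at room temperature. BS3 crosslinker added at 66–200 μM final for 1 h at RT, then quenched with 50 mM Tris-HCl pH 7.5 for 15 min. Analysed by 10% SDS-PAGE and western blot.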

GST-Hsp90α CTD [4] = target: T2, GST-Hsp90α CTD; test: BS3 crosslinking assay, GST-Hsp90α CTD; type: biochemical; conditions: 2 μM protein; NSC145366 10 μM to 100 μM
GST-Hsp90α NTD = GST-Hsp90α NTD (Homo sapiens, UniProt P07900); test: BS3 crosslinking assay, GST-Hsp90α NTD; type: biochemical; conditions: 2 μM protein
Procedure, shortened: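 2 μM protein buffer-exchanged into 50 mM NaPO₄ and 150 mM NaCl, then preincubated with compound for 1 h at room temperature. BS3 added at 66–200 μM final for 1 h at RT, then quenched with 50 mM Tris-HCl pH 7.5 for 15 min. Boiled in SDS dye, run on 10% SDS-PAGE, western-blotted and probed with anti-GST antibody.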

GST-Hsp90α CTD [5] = target: T2, GST-Hsp90α CTD; test: ATP-agarose pulldown, Hsp90 CTD; type: binding; conditions: 200 μM compound, 6 μM CTD
LNCaP cells = test: Western blot of Hsp90 clients and heat shock proteins in LNCaP cells; type: cell-based; conditions: 48 h
Procedure, shortened: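 ATCC LNCaP cells kept in ATCC-recommended medium, authenticated and used within 20 passages. Cells treated for 48 h, trypsinised, PBS-washed and lysed in RIPA with protease inhibitors, 1 mM PMSF, 0.1% Triton X-100 and 1 mM DTT. Protein measured by Bradford before western blot. Band intensities of treated samples expressed as percentage of vehicle.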

GST-Hsp90α CTD (626–732) = GST-Hsp90α CTD (626–732) (Homo sapiens, UniProt P07900); test: DARTs assay with GST-Hsp90α CTD; type: binding; conditions: 200 μM compound

Sequence of His6-Hsp90β CTD (P08238 530-724): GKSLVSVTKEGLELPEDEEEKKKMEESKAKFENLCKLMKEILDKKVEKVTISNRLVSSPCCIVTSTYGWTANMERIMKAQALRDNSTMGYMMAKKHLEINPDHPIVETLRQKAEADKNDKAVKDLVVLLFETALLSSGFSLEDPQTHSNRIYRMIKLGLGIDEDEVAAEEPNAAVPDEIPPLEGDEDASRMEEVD
T1 sequence (P08238 whole entry): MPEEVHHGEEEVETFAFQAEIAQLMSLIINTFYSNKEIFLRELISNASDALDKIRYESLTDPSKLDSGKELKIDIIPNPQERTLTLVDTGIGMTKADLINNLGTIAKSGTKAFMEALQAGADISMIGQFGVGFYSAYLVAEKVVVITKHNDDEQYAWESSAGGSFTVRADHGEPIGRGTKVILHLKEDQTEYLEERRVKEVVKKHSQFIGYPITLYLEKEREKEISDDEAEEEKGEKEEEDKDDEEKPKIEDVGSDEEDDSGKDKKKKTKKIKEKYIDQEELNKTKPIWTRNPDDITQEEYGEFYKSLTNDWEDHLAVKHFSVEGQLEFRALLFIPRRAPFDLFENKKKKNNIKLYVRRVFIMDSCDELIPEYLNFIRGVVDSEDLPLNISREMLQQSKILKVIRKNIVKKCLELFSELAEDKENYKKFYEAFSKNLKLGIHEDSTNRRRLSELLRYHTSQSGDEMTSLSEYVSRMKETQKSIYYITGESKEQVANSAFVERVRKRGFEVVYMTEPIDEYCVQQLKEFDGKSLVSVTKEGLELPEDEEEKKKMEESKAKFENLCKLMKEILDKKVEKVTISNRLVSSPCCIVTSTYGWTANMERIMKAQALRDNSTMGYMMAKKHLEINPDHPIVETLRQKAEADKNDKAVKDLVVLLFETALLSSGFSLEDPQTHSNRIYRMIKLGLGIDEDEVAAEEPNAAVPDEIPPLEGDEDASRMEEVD
Sequence of Hsp70 (P0DMV8 whole entry): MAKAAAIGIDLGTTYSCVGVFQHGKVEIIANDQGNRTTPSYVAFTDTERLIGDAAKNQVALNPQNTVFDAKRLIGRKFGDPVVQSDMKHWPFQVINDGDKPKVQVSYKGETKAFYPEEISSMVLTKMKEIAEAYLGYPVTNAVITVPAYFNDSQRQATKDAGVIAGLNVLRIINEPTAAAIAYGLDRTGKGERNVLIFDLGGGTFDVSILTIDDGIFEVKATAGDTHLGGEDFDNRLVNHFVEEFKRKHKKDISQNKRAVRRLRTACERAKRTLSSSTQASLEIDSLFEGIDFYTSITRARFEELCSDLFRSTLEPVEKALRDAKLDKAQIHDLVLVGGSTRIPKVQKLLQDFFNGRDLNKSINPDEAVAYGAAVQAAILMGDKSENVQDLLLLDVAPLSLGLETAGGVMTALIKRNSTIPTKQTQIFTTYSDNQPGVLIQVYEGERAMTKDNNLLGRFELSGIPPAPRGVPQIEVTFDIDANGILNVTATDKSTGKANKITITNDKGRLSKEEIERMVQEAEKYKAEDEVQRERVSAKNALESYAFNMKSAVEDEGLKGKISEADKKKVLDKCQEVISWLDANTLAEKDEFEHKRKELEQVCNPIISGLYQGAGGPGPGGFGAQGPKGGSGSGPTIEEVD

competition with FITC-GA binding to Hsp90β (Hsp90β [1]): compete with fluorescently labeled GA
Structure (SMILES): CCNC(=O)c1noc(-c2cc(C(C)C)c(O)cc2O)c1-c1ccc(CN2CCOCC2)cc1 [AUY922]

Structure (SMILES): C=CCNC1=C2C[C@@H](C)C[C@H](OC)[C@H](O)[C@@H](C)/C=C(\C)[C@H](OC(N)=O)[C@@H](OC)/C=C\C=C(/C)C(=O)NC(=CC1=O)C2=O [Analog 17-AAG, reference compound]
inhibition of Hsp70 ATPase function (Hsp70): no effect on Hsp70 ATPase function

Structure (SMILES): CC(C)(c1ccc(OCC(O)CN2CCOCC2)cc1)c1ccc(OCC(O)CN2CCOCC2)cc1 (stereo not shown) [Analog A1, 3,3’-((propane-2,2-diylbis(4,1-phenylene))bis(oxy))bis(1-mor-pholinopropan-2-ol)]
oligomerization state of His6-Hsp90β CTD (crosslinking) (His6-Hsp90β CTD): CTD monomer band was eliminated

oligomerization state of His6-Hsp90β CTD (crosslinking) (His6-Hsp90β CTD): CTD monomer band was eliminated | IC50 (Hsp90β [2]): ~216 µM
Structure (SMILES): CN1CCN(CC(O)COc2ccc(C(C)(C)c3ccc(OCC(O)CN4CCN(C)CC4)cc3)cc2)CC1 (stereo not shown) [Analog A2, 3,3’-((propane-2,2-diylbis(4,1-phenylene))bis(oxy))bis(1-(4-methylpiperazin-1-yl)propan-2-ol)]

Structure (SMILES): CC(C)(c1ccc(OCC(O)CNCc2ccco2)cc1)c1ccc(OCC(O)CNCc2ccco2)cc1 (stereo not shown) [Analog A3, 3,3’-((propane-2,2-diylbis(4,1-phenylene))bis(oxy))bis(1-((fur-an-2-ylmethyl)amino)propan-2-ol)]
oligomerization state of His6-Hsp90β CTD (crosslinking) (His6-Hsp90β CTD): oligomer formation was completely inhibited | disruption of CTD dimer formation compared with Cm A1 (His6-Hsp90β CTD; His6-Hsp90β CTD, 200 μM BS3 (Fig. S10)): disrupt dimer formation more efficiently than Cm A1

oligomerization state of His6-Hsp90β CTD (crosslinking) (His6-Hsp90β CTD): CTD monomer band was eliminated | IC50 (Hsp90β [2]): ~262 µM
Structure (SMILES): CC(C)CNCC(O)COc1ccc(C(C)(C)c2ccc(OCC(O)CNCC(C)C)cc2)cc1 (stereo not shown) [Analog A8, 3,3’-((propane-2,2-diylbis(4,1-phenylene))bis(oxy))bis(1-(iso-butylamino)propan-2-ol)]

Structure (SMILES): CC(C)(c1ccc(OCC2CO2)cc1)c1ccc(OCC2CO2)cc1 (stereo not shown) [BADGE, bisphenol A diglycidyl ether]
inhibition of Hsp90 CTD chaperone (anti-aggregation) activity, ADH aggregation assay (GST-Hsp90α CTD [3]): slight inhibition

IC50, Hsp90β ATPase function (Hsp90β [2]; 0.5 μM Hsp90β, 250 μM ATP, 37 °C 30 min): does not have a measurable IC50
Structure (SMILES): CC(C)(c1ccc(O)cc1)c1ccc(O)cc1 [BPA, Bisphenol A]
inhibition of Hsp90 CTD chaperone (anti-aggregation) activity, ADH aggregation assay (GST-Hsp90α CTD [3]): did not exhibit inhibition; also recorded: Minimal inhibition

Structure (SMILES): CO[C@H]1[C@H](OC(=O)c2ccc(C)[nH]2)[C@H](O)[C@@H](Oc2ccc3c(O)c(NC(=O)c4c[nH]c(C(=O)Nc5c(O)c6ccc(O[C@H]7OC(C)(C)[C@@H](OC)[C@H](OC(=O)c8ccc(C)[nH]8)[C@@H]7O)c(C)c6oc5=O)c4C)c(=O)oc3c2C)OC1(C)C [Cm A1, coumermycin A1, reference compound]
increase in ADH aggregation (GST-Hsp90α CTD [3]; 50 μM, positive control): ~ 40% | oligomerization state of His6-Hsp90β CTD (crosslinking) (His6-Hsp90β CTD): increases the level of monomeric Hsp90 CTD | oligomerization state of full-length Hsp90α (crosslinking) (full-length Hsp90α): slightly increases the monomer level of full-length Hsp90α | oligomerization state of GST-Hsp90α CTD (crosslinking) (GST-Hsp90α CTD [4]): increases the level of CTD monomers | oligomerization of GST-Hsp90α NTD (crosslinking) (GST-Hsp90α NTD): appears to decrease oligomerization of the NTD | inhibition of CTD binding to ATP-agarose (GST-Hsp90α CTD [5]): inhibits CTD binding to ATP

competition with FITC-GA binding to Hsp90β (Hsp90β [1]): compete with fluorescently labeled GA
Structure (SMILES): COC1=C2C[C@@H](C)C[C@H](OC)[C@H](O)[C@@H](C)/C=C(\C)[C@H](OC(N)=O)[C@@H](OC)/C=C\C=C(/C)C(=O)NC(=CC1=O)C2=O [GA, geldanamycin, reference compound]
induction of classical heat shock response (Hsp70, Hsp27, Hsp40) (LNCaP cells): did induce the classical heat shock response | BRCA1 expression level compared to DMSO (LNCaP cells; GA control): 9%

Structure (SMILES): CO[C@@H]1[C@@H](O)[C@@H](O)[C@H](Oc2ccc3cc(NC(C)=O)c(=O)oc3c2C)OC1(C)C [KU-32, reference compound]
protection of Hsp90 CTD from pronase degradation (DARTs) (GST-Hsp90α CTD (626–732)): protects the Hsp90 CTD from pronase degradation at levels comparable

Source: PMC6453127 (Biochimica et biophysica acta. General subjects, 2017)
